Results published in ChEMBL document CHEMBL4619791, “3-Difluoroalkyl Quaternary Oxindoles Inhibit Macrophage Pyroptosis by Blocking Inflammasome Recruitment of Caspase-1” (ACS Med Chem Lett, 2020).
Activity calls are given as the source filed them. The calls are words filed in the database; no cut-off is given here.

How the values were obtained:
J774.A1 [1] = assay: Inhibition of pyroptosis in LPS-primed immortalized mouse […] cells followed by subsequent nigericin stimulation by imaging analysis; assay type: functional, cell-based
[2] = Toxicity in zebrafish embryo; design: species or system Danio rerio; settings: in vivo
How it was run: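 Zebrafish embryos exposed to compound. EC100 is the concentration at which all treated embryos show early lethality, embryonic defects or developmental delay.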

J774.A1 [3] = assay: Inhibition of pyroptosis in LPS-primed immortalized mouse […] cells assessed as reduction in nigericin-induced IL-beta secretion by imaging analysis; assay type: functional
Caspase-1 (Homo sapiens) = target: T1, Caspase-1 (Homo sapiens) (UniProt P29466); assay: Inhibition of pronase-mediated caspase-1 degradation in HEK293 cell lysate at 5 uM measured after 30 mins by DARTS based Western blot analysis; assay type: cell-free
T1 sequence (whole entry): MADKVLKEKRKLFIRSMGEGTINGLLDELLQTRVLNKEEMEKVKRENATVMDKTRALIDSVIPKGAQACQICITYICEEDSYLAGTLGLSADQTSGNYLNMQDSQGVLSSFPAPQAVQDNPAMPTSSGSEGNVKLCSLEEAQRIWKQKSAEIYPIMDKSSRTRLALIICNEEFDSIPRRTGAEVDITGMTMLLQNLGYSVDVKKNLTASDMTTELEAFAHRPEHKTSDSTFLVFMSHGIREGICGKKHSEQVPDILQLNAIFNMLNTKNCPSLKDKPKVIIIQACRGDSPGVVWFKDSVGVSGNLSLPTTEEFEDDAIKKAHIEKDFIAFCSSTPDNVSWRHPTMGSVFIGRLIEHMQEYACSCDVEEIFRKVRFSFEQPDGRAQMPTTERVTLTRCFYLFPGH
How it was run: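 DARTS assay: cell lysates pretreated with compound, then digested with different Pronase concentrations. Caspase-1 stability read by immunoblot against a histone H3 control.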

Q: Which results are given for `CCOC(CN1C(=O)C(NC(=O)OC(C)(C)C)(C(F)(F)C(=O)c2ccc(OC)cc2)c2ccccc21)OCC` (stereo not drawn)?
A: EC50 (J774.A1 [1]): 17.5 µM; EC100 [2]: > 50 µM; Activity (J774.A1 [3]): 202.6 pg/mL

Q: What does the source list for `N#CC(C#N)C1(C(F)(F)C(=O)c2ccc(Cl)cc2)C(=O)Nc2ccccc21` (stereo not drawn)?
A: EC100 [2]: 20 µM; Activity (J774.A1 [3]): 252.29 pg/mL

Q: Which EC50 (J774.A1 [1]) does the source give for `CCOC(CN1C(=O)C(NC(=O)OC(C)(C)C)(C(F)(F)C(=O)c2ccccc2)c2ccccc21)OCC` (stereo not drawn) here?
A: 9.5 µM

Q: And the EC100 [2]?
A: 50 µM

Q: What about the Activity (J774.A1 [3]) of the same molecule?
A: 222.04 pg/mL

Q: Which inhibition (Caspase-1 (Homo sapiens)) does the source give for `CN1C(=O)C(NC(=O)OC(C)(C)C)(C(F)(F)C(=O)c2ccccc2)c2ccccc21` (stereo not drawn) here?
A: inactive

Q: What about the EC100 [2] of the same molecule?
A: > 50 µM

Q: And the Activity (J774.A1 [3])?
A: 232.64 pg/mL

Q: With `CC(C)(C)OC(=O)NC1(C(F)(F)C(=O)c2ccccc2)C(=O)Nc2ccccc21` (stereo not drawn) as the molecule, how does the EC100 [2] read?
A: > 50 µM

Q: What about the Activity (J774.A1 [3]) of the same molecule?
A: 240.83 pg/mL
